Legend:
[1] = tested on: food intake in freely-feeding rats; assay: 3-h IV infusion at dark onset, food intake in non-food-deprived rats; format: in vivo, rat (male Sprague-Dawley)
Procedure, shortened: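 Male Sprague-Dawley rats (350–500 g), housed individually on a 12:12-h light-dark cycle, had ad libitum ground chow. They were jugular-catheterised and tethered to infusion swivels. Each received a single 3-h jugular infusion per day of test compound or vehicle (0.15 M NaCl, 0.1% BSA). Food intake was recorded continuously from bowl weight. Rats with non-patent catheters (Brevital test) were excluded. Analysis used repeated-measures ANOVA with paired t-tests.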

[2] = tested on: food intake in freely-feeding rats; conditions: cited from earlier work
[3] = 15 pmol/kg/min, 3-h IV infusion at dark onset, vs vehicle, 11–15 rats

In the case of peptide YY(1–36)-amide [PYY(1–36)-NH2], the “effect on food intake” value [1, 3] is reported as “significantly smaller effect”, the “effect on food intake” value ([1]; 50 pmol/kg/min, 3-h IV infusion at dark onset, vs vehicle, 11–16 rats) is reported as “similarly reduced food in a dose-dependent manner” and the “effect on food intake” value ([1]; 150 pmol/kg/min, 3-h IV infusion at dark onset, vs vehicle, 11–16 rats) is reported as “similarly reduced food in a dose-dependent manner”.
In the case of peptide YY(3–36)-amide [PYY(3–36)-NH2], the “approximate mean effective dose for inhibition of food intake” value ([2]; 3-h IV infusion at dark onset, rats, previously determined) is given as roughly 15 pmol/kg/min, the “potency in reducing food intake relative to PYY(1–36)-NH2” value ([2]; 3-h IV infusion during the early dark period, freely-feeding rats) is given as “an order of magnitude more potent” and the “effect on food intake” value [1, 3] is given as “significantly reduced food intake”. For the same substance, the “reduction of 3-h food intake” value ([1]; 15 pmol/kg/min, 3-h jugular vein infusion beginning 15 min before dark onset, vs vehicle, 11–16 rats, group means) was 29%, the “inhibition of 3-h food intake” value ([1]; 50 pmol/kg/min, 3-h jugular vein infusion beginning 15 min before dark onset, vs vehicle, 11–16 rats, group means) was 42% and the “relative anorexigenic potency (comparison between PYY forms)” value ([1]; 3-h IV infusion at dark onset, rats) was “more potent than Ser^13(PO3)-PYY(3–36)-NH2”.

Source: article PMC3060995 (Peptides, 2011)
